ChEMBL document CHEMBL3856209, “Novel pyrazolopyridine derivatives as potential angiogenesis inhibitors: Synthesis, biological evaluation and transcriptome-based mechanistic analysis” (Eur J Med Chem, 2016)
Active and inactive are the calls of the source.

Experiments:
HUVEC [1] = experiment: Effect on SIVA1 gene expression in serum-starved HUVEC after 6 hrs by microarray analysis relative to control; format: functional, Homo sapiens
HUVEC [2] = experiment: Effect on MBNL2 gene expression in serum-starved HUVEC after 6 hrs by microarray analysis relative to control; format: functional, Homo sapiens
Method in brief: (§1)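 Serum-starved confluent HUVEC (pooled from 3–5 donors, passage ≤4) were treated with 2 μM compound or vehicle in 2.5% FBS for 6 h or 24 h, and total RNA was isolated. Hybridization was on Illumina Human-HT12. Data were processed with bgAdjust, vst and rsn normalization. Changes versus DMSO were called by moderated paired t-test at p < 0.05 and |log2 fold change| > 0.5.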

HUVEC [3] = experiment: Effect on CENPW gene expression in serum-starved HUVEC after 24 hrs by microarray analysis relative to control; format: functional, Homo sapiens
Method in brief: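 Serum-starved confluent HUVEC (primary, pooled from 3–5 donors, passage ≤4) treated with 2 μM test compound or DMSO vehicle (working dilutions ≤0.1% v/v) in presence of 2.5% FBS for 6 h or 24 h; total RNA hybridized to Illumina Human-HT12 arrays; background correction, vst, rsn normalization; moderated paired t-test versus DMSO, thresholds p < 0.05 and log2 fold change >|0.5|.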

HUVEC [4] = experiment: Effect on CD34 gene expression in serum-starved HUVEC after 24 hrs by microarray analysis relative to control; format: functional, Homo sapiens
Method in brief: (§2)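 Confluent serum-starved HUVEC (primary, pooled from 3–5 donors, passage ≤4) treated with 2 μM compound or DMSO vehicle in 2.5% FBS for 6 h or 24 h. Total RNA hybridized to Illumina Human-HT12 arrays, background-corrected, vst-transformed and rsn-normalized. Differential expression versus DMSO by moderated paired t-test (p < 0.05, |log2 fold change| > 0.5).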

HUVEC [5] = experiment: Effect on LSS gene expression in serum-starved HUVEC after 24 hrs by microarray analysis relative to control; format: functional, Homo sapiens; method in brief: as §1
[6] = Upregulation of INSIG1 gene expression in serum-starved HUVEC at 2 uM after 24 hrs by qRT-PCR analysis; format: functional, cell-based; conditions: Homo sapiens
HUVEC [7] = experiment: Effect on PRR11 gene expression in serum-starved HUVEC after 6 hrs by microarray analysis relative to control; format: functional, Homo sapiens; method in brief: as §1
HUVEC [8] = experiment: Effect on ANKRD1 gene expression in serum-starved HUVEC after 6 hrs by microarray analysis relative to control; format: functional, Homo sapiens; method in brief: as §2
HUVEC [9] = experiment: Effect on NR2F1 gene expression in serum-starved HUVEC after 6 hrs by microarray analysis relative to control; format: functional, Homo sapiens; method in brief: as §1
HUVEC [10] = experiment: Effect on NEDD9 gene expression in serum-starved HUVEC after 24 hrs by microarray analysis relative to control; format: functional, Homo sapiens; method in brief: as §1

Compound | log2FC (HUVEC [1]) | log2FC (HUVEC [2]) | fold change (FC) (HUVEC [3]) | fold change (FC) (HUVEC [4]) | log2FC (HUVEC [5]) | Activity [6] | log2FC (HUVEC [7]) | fold change (FC) (HUVEC [8]) | log2FC (HUVEC [9]) | log2FC (HUVEC [10])
COc1ccc(Cn2nc(-c3ccccc3)c3cc(Cl)nc(N4CCNCC4)c32)cc1 | -0.2087 | 0.2488 |  |  |  |  |  |  |  | 
COc1ccc(Cn2nc(-c3ccccc3)c3cc(Nc4ccc(N5CCN(C)CC5)cc4)nc(N4CCN(C)CC4)c32)cc1 |  |  | -0.5146 | 0.5547 | 1.6178 | Active | 0.0749 | -0.5735 | -0.2125 | 0.6094
